Data reported in ChEMBL document CHEMBL5058577, “EUbOPEN Chemogenomics Library 2 (Multiplex)” (2022).

Tested on: HEK-293T
Assay: Multiplex assay against HEK293T
Assay type: toxicity, cell-based
Conditions: human
Procedure, shortened: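 Live cells were stained at seeding with Hoechst33342, BioTracker Green Microtubule Cytoskeleton Dye, MitoTracker Red and Annexin V Alexa Fluor 680. Following compound addition, they were imaged on a CQ1 microscope at 37°C and 5% CO2 and gated by CellPathfinder machine learning into Hoechst high-intensity objects or normal cells, with normal cells split into healthy, pyknosed or fragmented nuclei and pyknosed cells into mitotic or apoptotic. Tubulin, mitochondrial-mass and membrane-permeability phenotypes are per cents of healthy-nucleus cells.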

[1] = 12 h, 1 µM, compound concentration 1 uM, replicate 1
[2] = 12 h, 1 µM, compound concentration 1 uM, replicate 2
[3] = 12 h, 10 µM, compound concentration 10 uM, replicate 1
[4] = 12 h, 10 µM, compound concentration 10 uM, replicate 2
[5] = 24 h, 1 µM, compound concentration 1 uM, replicate 1
[6] = 24 h, 1 µM, compound concentration 1 uM, replicate 2
[7] = 24 h, 10 µM, compound concentration 10 uM, replicate 1
[8] = 24 h, 10 µM, compound concentration 10 uM, replicate 2
[9] = 48 h, 1 µM, compound concentration 1 uM, replicate 1
[10] = 48 h, 1 µM, compound concentration 1 uM, replicate 2
[11] = 48 h, 10 µM, compound concentration 10 uM, replicate 1
[12] = 48 h, 10 µM, compound concentration 10 uM, replicate 2

`Cc1c(CC(=O)O)c2cccnc2n1Cc1ccc(S(C)(=O)=O)cc1C(F)(F)F` [FEVIPIPRANT] was tested, and the “Population Apoptotic (%)” value [1] was 27%, the “Population Fragmented Nuclei (%)” value [1] was 6% and the “Population Healthy Nuclei (%)” value [1] was 83%. For the same compound, the “Population Hoechst High Intensity Objects (%)” value [1] was 5%, the “Population Membrane Permeable-Phenotype (%)” value [1] was 0% and the “Population Mitochondria Different-Phenotype (%)” value [1] was 32%. The “Population Mitotic Cells (%)” value [1] was 72%, the “Population Normal (%)” value [1] was 94% and the “Population Pyknosed Nuclei (%)” value [1] was 9%. The “Population Tubulin-Different-Phenotype (%)” value [1] was 22%, the “Total Cell Count” value [1] was 471 and the “Population Apoptotic (%)” value [2] was 41%. The “Population Fragmented Nuclei (%)” value [2] was 7%, the “Population Healthy Nuclei (%)” value [2] was 79% and the “Population Hoechst High Intensity Objects (%)” value [2] was 7%. For the same compound, the “Population Mitochondria Different-Phenotype (%)” value [2] was 52%, the “Population Mitotic Cells (%)” value [2] was 58% and the “Population Normal (%)” value [2] was 92%. The “Population Pyknosed Nuclei (%)” value [2] was 12%, the “Population Tubulin-Different-Phenotype (%)” value [2] was 16% and the “Total Cell Count” value [2] was 370. The “Population Apoptotic (%)” value [3] was 33%, the “Population Fragmented Nuclei (%)” value [3] was 5% and the “Population Healthy Nuclei (%)” value [3] was 80%. For the same compound, the “Population Hoechst High Intensity Objects (%)” value [3] was 6%, the “Population Membrane Permeable-Phenotype (%)” value [3] was 0% and the “Population Mitochondria Different-Phenotype (%)” value [3] was 46%. For the same compound, the “Population Mitotic Cells (%)” value [3] was 66%, the “Population Normal (%)” value [3] was 93% and the “Population Pyknosed Nuclei (%)” value [3] was 13%. For the same compound, the “Population Tubulin-Different-Phenotype (%)” value [3] was 29%, the “Total Cell Count” value [3] was 417 and the “Population Apoptotic (%)” value [4] was 52%. For the same compound, the “Population Fragmented Nuclei (%)” value [4] was 11%, the “Population Healthy Nuclei (%)” value [4] was 75% and the “Population Hoechst High Intensity Objects (%)” value [4] was 10%. For the same compound, the “Population Mitochondria Different-Phenotype (%)” value [4] was 66%, the “Population Mitotic Cells (%)” value [4] was 47% and the “Population Normal (%)” value [4] was 89%. The “Population Pyknosed Nuclei (%)” value [4] was 12%, the “Population Tubulin-Different-Phenotype (%)” value [4] was 32% and the “Total Cell Count” value [4] was 303. For the same compound, the “Population Apoptotic (%)” value [5] was 22%, the “Population Fragmented Nuclei (%)” value [5] was 8% and the “Population Healthy Nuclei (%)” value [5] was 81%. The “Population Hoechst High Intensity Objects (%)” value [5] was 3%, the “Population Membrane Permeable-Phenotype (%)” value [5] was 1% and the “Population Mitochondria Different-Phenotype (%)” value [5] was 18%. For the same compound, the “Population Mitotic Cells (%)” value [5] was 77%, the “Population Normal (%)” value [5] was 96% and the “Population Pyknosed Nuclei (%)” value [5] was 10%. The “Population Tubulin-Different-Phenotype (%)” value [5] was 18%, the “Total Cell Count” value [5] was 637 and the “Population Apoptotic (%)” value [6] was 43%. For the same compound, the “Population Fragmented Nuclei (%)” value [6] was 7%, the “Population Healthy Nuclei (%)” value [6] was 82% and the “Population Hoechst High Intensity Objects (%)” value [6] was 4%. The “Population Membrane Permeable-Phenotype (%)” value [6] was 0%, the “Population Mitochondria Different-Phenotype (%)” value [6] was 37% and the “Population Mitotic Cells (%)” value [6] was 56%. The “Population Normal (%)” value [6] was 95%, the “Population Tubulin-Different-Phenotype (%)” value [6] was 14% and the “Total Cell Count” value [6] was 457. The “Population Apoptotic (%)” value [7] was 33%, the “Population Fragmented Nuclei (%)” value [7] was 8% and the “Population Healthy Nuclei (%)” value [7] was 80%. The “Population Hoechst High Intensity Objects (%)” value [7] was 5%, the “Population Membrane Permeable-Phenotype (%)” value [7] was 0% and the “Population Mitochondria Different-Phenotype (%)” value [7] was 31%. For the same compound, the “Population Mitotic Cells (%)” value [7] was 66%, the “Population Normal (%)” value [7] was 94% and the “Population Pyknosed Nuclei (%)” value [7] was 10%. The “Population Tubulin-Different-Phenotype (%)” value [7] was 20%, the “Total Cell Count” value [7] was 499 and the “Population Apoptotic (%)” value [8] was 50%. For the same compound, the “Population Fragmented Nuclei (%)” value [8] was 9%, the “Population Healthy Nuclei (%)” value [8] was 81% and the “Population Hoechst High Intensity Objects (%)” value [8] was 11%. The “Population Mitochondria Different-Phenotype (%)” value [8] was 44%, the “Population Mitotic Cells (%)” value [8] was 50% and the “Population Normal (%)” value [8] was 88%. The “Population Pyknosed Nuclei (%)” value [8] was 8%, the “Total Cell Count” value [8] was 334 and the “Population Apoptotic (%)” value [9] was 16%. For the same compound, the “Population Fragmented Nuclei (%)” value [9] was 13%, the “Population Healthy Nuclei (%)” value [9] was 79% and the “Population Hoechst High Intensity Objects (%)” value [9] was 1%. The “Population Membrane Permeable-Phenotype (%)” value [9] was 2%, the “Population Mitochondria Different-Phenotype (%)” value [9] was 12% and the “Population Mitotic Cells (%)” value [9] was 83%. For the same compound, the “Population Normal (%)” value [9] was 98%, the “Population Pyknosed Nuclei (%)” value [9] was 7% and the “Population Tubulin-Different-Phenotype (%)” value [9] was 12%. The “Total Cell Count” value [9] was 1065, the “Population Apoptotic (%)” value [10] was 20% and the “Population Fragmented Nuclei (%)” value [10] was 11%. For the same compound, the “Population Healthy Nuclei (%)” value [10] was 82%, the “Population Hoechst High Intensity Objects (%)” value [10] was 2% and the “Population Membrane Permeable-Phenotype (%)” value [10] was 0%. For the same compound, the “Population Mitochondria Different-Phenotype (%)” value [10] was 16%, the “Population Mitotic Cells (%)” value [10] was 79% and the “Population Normal (%)” value [10] was 97%. For the same compound, the “Population Pyknosed Nuclei (%)” value [10] was 6%, the “Population Tubulin-Different-Phenotype (%)” value [10] was 10% and the “Total Cell Count” value [10] was 713. The “Population Apoptotic (%)” value [11] was 29%, the “Population Fragmented Nuclei (%)” value [11] was 14% and the “Population Healthy Nuclei (%)” value [11] was 78%. For the same compound, the “Population Hoechst High Intensity Objects (%)” value [11] was 4%, the “Population Membrane Permeable-Phenotype (%)” value [11] was 0% and the “Population Mitochondria Different-Phenotype (%)” value [11] was 24%. The “Population Mitotic Cells (%)” value [11] was 70%, the “Population Normal (%)” value [11] was 95% and the “Population Pyknosed Nuclei (%)” value [11] was 7%. The “Population Tubulin-Different-Phenotype (%)” value [11] was 14%, the “Total Cell Count” value [11] was 794 and the “Population Apoptotic (%)” value [12] was 45%. For the same compound, the “Population Healthy Nuclei (%)” value [12] was 77%, the “Population Hoechst High Intensity Objects (%)” value [12] was 7% and the “Population Membrane Permeable-Phenotype (%)” value [12] was 1%. The “Population Mitochondria Different-Phenotype (%)” value [12] was 22%, the “Population Mitotic Cells (%)” value [12] was 55% and the “Population Normal (%)” value [12] was 92%. For the same compound, the “Population Pyknosed Nuclei (%)” value [12] was 8%, the “Population Tubulin-Different-Phenotype (%)” value [12] was 17% and the “Total Cell Count” value [12] was 491.
